ChEMBL document CHEMBL1909603, “Synthesis of novel N-(2-hydroxy-2-p-tolylethyl)-amide and N-(2-oxo-2-p-tolylethyl)-amide derivatives and their antidyslipidemic and antioxidant activity” (2011)

Key:
Assay type in all cases: functional
Rattus norvegicus [1] = assay: Antihyperlipidemic activity in Charles Foster rat assessed as reduction of triton WR-1339-induced plasma total cholesterol level at 100 mg/kg, po after 18 hrs; set-up: scale not given: the % may be the effect or the level left
In short: (§1)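 Male Charles Foster rats (100–150 g), six per group. Triton WR-1339 400 mg/kg ip with simultaneous oral dosing at 100 mg/kg, given as a gum acacia (0.2% w/v) suspension in water. Diet was withdrawn. Vehicle went to the control and triton groups. At 18 h, under thiopentone anaesthesia, retro-orbital blood was taken into EDTA and spun at 4 °C. Plasma diluted 1:3 in saline. TC, TG and PL measured by enzymatic kits. Mean SD.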

Rattus norvegicus [2] = assay: Antihyperlipidemic activity in Charles Foster rat assessed as reduction of triton WR-1339-induced plasma triglyceride level at 100 mg/kg, po after 18 hrs; set-up: scale not given: the % may be the effect or the level left; in short: as §1
Rattus norvegicus [3] = assay: Antihyperlipidemic activity in Charles Foster rat assessed as reduction of triton WR-1339-induced plasma phospholipid level at 100 mg/kg, po after 18 hrs; set-up: scale not given: the % may be the effect or the level left; in short: as §1
Rattus norvegicus [4] = assay: Antihyperlipidemic activity in Charles Foster rat assessed as reduction of triton WR-1339-induced plasma protein level at 100 mg/kg, po after 18 hrs; set-up: scale not given: the % may be the effect or the level left
Rattus norvegicus [5] = assay: Antihyperlipidemic activity in Charles Foster rat assessed as reduction of triton WR-1339-induced plasma post heparin lipolytic activity assessed per mL of plasma at 100 mg/kg, po after 18 hrs; set-up: scale not given: the % may be the effect or the level left
In short: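 Male Charles Foster rats (100–150 g), six per group. Triton WR-1339 400 mg/kg ip together with an oral 100 mg/kg dose in gum acacia suspension. Diet was withdrawn and vehicle controls were included. At 18 h, EDTA plasma was taken from retro-orbital blood. Post-heparin lipolytic activity was measured spectrophotometrically as nmol free fatty acid formed/h/ml plasma. Mean SD.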

[6] = Antioxidant activity assessed as hydroxyl radical scavenging activity by measuring malondialdehyde formation at 200 mg/ml after 90 mins by thiobarbituric acid method
In short: (§2)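 Non-enzymic hydroxyl radical generation: deoxyribose 2.8 mM, FeSO4 2 mM, sodium ascorbate 2.0 mM and H2O2 2.8 mM in 50 mM KH2PO4 pH 7.4, with or without sample. Incubated at 37 °C for 90 min alongside reference samples and reagent blanks. MDA measured spectrophotometrically by the thiobarbituric acid method.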

[7] = Antioxidant activity assessed as xanthine-xanthine oxidase generated superoxide anion scavenging at 100 mg/ml after 30 mins by NBT reduction assay
In short: (§3)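 Enzymic superoxide generation with xanthine, xanthine oxidase (0.04 U) and nitroblue tetrazolium in 100 mM phosphate buffer pH 8.2, with or without sample. Incubated at 37 °C for 30 min, then stopped with glacial acetic acid. Formazan read at 560 nm. Percent inhibition calculated using ε 7.2 × 10³ M/cm.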

[8] = Antioxidant activity assessed as xanthine-xanthine oxidase generated superoxide anion scavenging at 200 mg/ml after 30 mins by NBT reduction assay; in short: as §3
[9] = Antioxidant activity assessed as hydroxyl radical scavenging activity by measuring malondialdehyde formation at 100 mg/ml after 90 mins by thiobarbituric acid method; in short: as §2
[10] = Antioxidant activity against microsomal lipid peroxidation assessed as malondialdehyde formation at 100 mg/ml after 90 mins by thiobarbituric acid method
[11] = Antioxidant activity against microsomal lipid peroxidation assessed as malondialdehyde formation at 200 mg/ml after 90 mins by thiobarbituric acid method

SMILES | Activity (Rattus norvegicus [1]) [%] | Activity (Rattus norvegicus [2]) [%] | Activity (Rattus norvegicus [3]) [%] | Activity (Rattus norvegicus [4]) [%] | Activity (Rattus norvegicus [5]) [%] | Activity [6] [%] | Activity [7] [%] | Activity [8] [%] | Activity [9] [%] | Activity [10] [%] | Activity [11] [%]
COc1cc(/C=C/C(=O)NCC(=O)c2ccc(C)cc2)ccc1O | 5 | 10 | 6 | 10 | 13 |  |  |  |  |  | 
COc1ccc(CC(=O)NCC(=O)c2ccc(C)cc2)cc1OC | 10 | 12 | 14 | 14 | 12 |  |  |  |  |  | 
OC[C@@H](O)[C@@H](O)[C@H](O)[C@H](O)CO |  |  |  |  |  | 45 |  |  |  |  | 
Cc1ccc(C(O)CNC(=O)/C=C/c2ccccc2O)cc1 (mixture of isomers) | 8 | 9 | 7 | 8 | 5 |  |  |  |  |  | 
Cc1ccc(C(O)CNC(=O)Cc2cccnc2)cc1 (racemic) | 23 | 25 | 22 | 23 | 19 | 29 | 17 | 31 | 17 | 22 | 29
Cc1ccc(C(=O)CNC(=O)Cc2cccnc2)cc1 | 7 | 5 | 7 | 7 | 8 |  |  |  |  |  | 
Cc1ccc(C(=O)CNC(=O)/C=C/c2ccc(Cl)c(Cl)c2)cc1 | 12 | 12 | 12 | 13 | 6 |  |  |  |  |  | 
Oc1ncnc2[nH]ncc12 |  |  |  |  |  |  |  | 69 |  |  | 
Cc1ccc(C(O)CNC(=O)/C=C/c2ccc(O)cc2)cc1 (mixture of isomers) | 7 | 9 | 9 | 8 | 7 |  |  |  |  |  | 
Cc1ccc(C)c(OCCCC(C)(C)C(=O)O)c1 [GEMFIBROZIL] | 33 | 31 | 36 | 31 | 23 |  |  |  |  |  | 
Cc1ccc(C(=O)CNC(=O)/C=C/c2ccccc2O)cc1 | 11 | 9 | 10 | 8 | 10 |  |  |  |  |  | 
Cc1ccc(C(O)CNC(=O)c2ccc(Cl)c([N+](=O)[O-])c2)cc1 (racemic) | 5 | 11 | 7 | 11 | 8 |  |  |  |  |  | 
Cc1c(C)c2c(c(C)c1O)CC[C@@](C)(CCC[C@H](C)CCC[C@H](C)CCCC(C)C)O2 |  |  |  |  |  |  |  |  |  |  | 63
Cc1ccc(C(=O)CNC(=O)c2ccc(Cl)c([N+](=O)[O-])c2)cc1 | 4 | 9 | 5 | 9 | 8 |  |  |  |  |  | 
Cc1ccc(C(O)CNC(=O)/C=C/c2ccc(Cl)c(Cl)c2)cc1 (racemic) | 16 | 14 | 13 | 15 | 14 |  |  |  |  |  | 
Cc1ccc(C(=O)CNC(=O)CCc2cccnc2)cc1 | 24 | 22 | 24 | 21 | 20 | 33 | 24 | 31 | 19 | 19 | 29
Cc1ccc(C(=O)CNC(=O)Cc2ccc(F)cc2)cc1 | 14 | 11 | 15 | 19 | 6 |  |  |  |  |  | 
Cc1ccc(C(=O)CNC(=O)/C=C/c2ccc(O)cc2)cc1 | 22 | 21 | 23 | 20 | 19 | 29 | 17 | 31 | 17 | 22 | 29
Cc1ccc(C(=O)CNC(=O)c2cccnc2)cc1 | 4 | 2 | 6 | 4 | 6 |  |  |  |  |  | 
COc1ccc([C@@H](O)CNC(=O)/C=C/c2ccccc2)cc1 [AEGELINE] | 24 | 22 | 23 | 24 | 14 | 22 | 19 | 25 | 18 |  | 
COc1cc(/C=C/C(=O)NCC(O)c2ccc(C)cc2)ccc1O (mixture of isomers) | 24 | 23 | 22 | 21 | 21 | 27 | 21 | 32 | 18 | 19 | 23
Cc1ccc(C(=O)CNC(=O)/C=C/c2ccc(OS(=O)(=O)c3ccc(C)cc3)cc2)cc1 | 7 | 4 | 9 | 6 | 7 |  |  |  |  |  | 
